Measurements published in ChEMBL document CHEMBL1121504, “Aporphines. 31. Synthesis and antitumor activity of aporphine nitrogen mustards” (1980).

Columns and labels:
[1] = Antitumor activity against intraperitoneally implanted colon 26 (C26) […] system at dose 16 mg/kg; assay type: functional, Mus musculus; settings: route intraperitoneal
Summary of the method: (§1)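 Murine-screen tumor implanted intraperitoneally and treated at the listed mg/kg doses under standard NCI protocols. Activity is read out as T/C, the treated-to-control ratio.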

[2] = Antitumor activity against intraperitoneally implanted colon 26 (C26) […] system at dose 32 mg/kg; assay type: functional, Mus musculus; settings: route intraperitoneal; summary of the method: as §1
[3] = Antitumor activity against intraperitoneally implanted colon 26 (C26) […] system at dose 4 mg/kg; assay type: functional, Mus musculus; settings: route intraperitoneal; summary of the method: as §1
[4] = Antitumor activity against intraperitoneally implanted colon 26 (C26) […] system at dose 8 mg/kg; assay type: functional, Mus musculus; settings: route intraperitoneal; summary of the method: as §1
B16 [5] = experiment: Antitumor activity against intraperitoneally implanted B16 melanoma tumor system at dose 16 mg/kg; assay type: functional, Mus musculus; settings: route intraperitoneal; summary of the method: as §1
B16 [6] = experiment: Antitumor activity against intraperitoneally implanted B16 melanoma tumor system at dose 2 mg/kg; assay type: functional, Mus musculus; settings: route intraperitoneal; summary of the method: as §1
B16 [7] = experiment: Antitumor activity against intraperitoneally implanted B16 melanoma tumor system at dose 32 mg/kg; assay type: functional, Mus musculus; settings: route intraperitoneal; summary of the method: as §1
B16 [8] = experiment: Antitumor activity against intraperitoneally implanted B16 melanoma tumor system at dose 4 mg/kg; assay type: functional, Mus musculus; settings: route intraperitoneal; summary of the method: as §1
B16 [9] = experiment: Antitumor activity against intraperitoneally implanted B16 melanoma tumor system at dose 8 mg/kg; assay type: functional, Mus musculus; settings: route intraperitoneal; summary of the method: as §1
P388 [10] = experiment: Antitumor activity against intraperitoneally implanted P388 lymphocytic leukemia (P388) system at dose 4 mg/kg; assay type: functional, Mus musculus; settings: route intraperitoneal; summary of the method: as §1
P388 [11] = experiment: Antitumor activity against intraperitoneally implanted P388 lymphocytic leukemia (P388) system at dose 8 mg/kg; assay type: functional, Mus musculus; settings: route intraperitoneal; summary of the method: as §1
P388 [12] = experiment: Antitumor activity against intraperitoneally implanted P388 lymphocytic leukemia (P388) system at dose 16 mg/kg; assay type: functional, Mus musculus; settings: route intraperitoneal; summary of the method: as §1
P388 [13] = experiment: Antitumor activity against intracerebrally implanted lymphocytic leukemia (P388) system at dose 16 mg/kg; assay type: functional, Mus musculus
P388 [14] = experiment: Antitumor activity against intracerebrally implanted lymphocytic leukemia (P388) system at dose 8 mg/kg; assay type: functional, Mus musculus
[15] = Antitumor activity against intracerebrally implanted ependymoblastoma (EM) tumor system at dose 0.5 mg/kg; assay type: functional
Summary of the method: (§2)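 Tumor implanted […] and treated at the listed mg/kg doses under standard NCI protocols. Activity is read out as T/C, the treated-to-control ratio.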

[16] = Antitumor activity against intracerebrally implanted ependymoblastoma (EM) tumor system at dose 1 mg/kg; assay type: functional; summary of the method: as §2
[17] = Antitumor activity against intracerebrally implanted ependymoblastoma (EM) tumor system at dose 2 mg/kg; assay type: functional; summary of the method: as §2
[18] = Antitumor activity against intracerebrally implanted ependymoblastoma (EM) tumor system at dose 0.25 mg/kg; assay type: functional; summary of the method: as §2
[19] = Antitumor activity against intracerebrally implanted ependymoblastoma (EM) tumor system at dose 4 mg/kg; assay type: functional; summary of the method: as §2
B16 [20] = experiment: Antitumor activity against B16 melanoma tumor system at dose 12.5 mg/kg; assay type: functional, Mus musculus
Summary of the method: (§3)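 B16 melanocarcinoma assay run at the listed mg/kg doses under standard NCI protocols. Activity is read out as T/C, the treated-to-control ratio.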

B16 [21] = experiment: Antitumor activity against B16 melanoma tumor system at dose 25 mg/kg; assay type: functional, Mus musculus; summary of the method: as §3
B16 [22] = experiment: Antitumor activity against B16 melanoma tumor system at dose 50 mg/kg; assay type: functional, Mus musculus; summary of the method: as §3
B16 [23] = experiment: Antitumor activity against intracerebrally implanted B16 melanoma tumor system at dose 16 mg/kg; assay type: functional, Mus musculus; summary of the method: as §2
B16 [24] = experiment: Antitumor activity against intracerebrally implanted B16 melanoma tumor system at dose 8 mg/kg; assay type: functional, Mus musculus; summary of the method: as §2
L1210 [25] = experiment: Antitumor activity against intraperitoneally implanted lymphoid leukemia (LE1210) tumor system at dose 100 mg/kg; assay type: functional, Mus musculus; settings: route intraperitoneal; summary of the method: as §1
L1210 [26] = experiment: Antitumor activity against intraperitoneally implanted lymphoid leukemia (LE1210) tumor system at dose 25 mg/kg; assay type: functional, Mus musculus; settings: route intraperitoneal; summary of the method: as §1
L1210 [27] = experiment: Antitumor activity against intraperitoneally implanted lymphoid leukemia (LE1210) tumor system at dose 50 mg/kg; assay type: functional, Mus musculus; settings: route intraperitoneal; summary of the method: as §1
P388 [28] = experiment: Antitumor activity against intraperitoneally implanted lymphocytic leukemia (P388) system at dose 12.5 mg/kg; assay type: functional, Mus musculus; settings: route intraperitoneal; summary of the method: as §1
P388 [29] = experiment: Antitumor activity against intraperitoneally implanted lymphocytic leukemia (P388) system at dose 25 mg/kg; assay type: functional, Mus musculus; settings: route intraperitoneal; summary of the method: as §1
P388 [30] = experiment: Antitumor activity against intraperitoneally implanted lymphocytic leukemia (P388) system at dose 50 mg/kg; assay type: functional, Mus musculus; settings: route intraperitoneal; summary of the method: as §1
P388 [31] = experiment: Antitumor activity against intraperitoneally implanted lymphocytic leukemia (P388) system at dose 6.25 mg/kg; assay type: functional, Mus musculus; settings: route intraperitoneal; summary of the method: as §1
[32] = Antitumor activity against intracerebrally implanted ependymoblastoma (EM) tumor system at dose 12.5 mg/kg; assay type: functional; summary of the method: as §2
[33] = Antitumor activity against intracerebrally implanted ependymoblastoma (EM) tumor system at dose 25 mg/kg; assay type: functional; summary of the method: as §2
[34] = Antitumor activity against intracerebrally implanted ependymoblastoma (EM) tumor system at dose 50 mg/kg; assay type: functional; summary of the method: as §2
P388 [35] = experiment: Antitumor activity against intraperitoneally implanted P388 lymphocytic leukemia (P388) system at dose 12.5 mg/kg; assay type: functional, Mus musculus; settings: route intraperitoneal; summary of the method: as §1
P388 [36] = experiment: Antitumor activity against intraperitoneally implanted P388 lymphocytic leukemia (P388) system at dose 25 mg/kg; assay type: functional, Mus musculus; settings: route intraperitoneal; summary of the method: as §1
P388 [37] = experiment: Antitumor activity against intraperitoneally implanted P388 lymphocytic leukemia (P388) system at dose 3.13 mg/kg; assay type: functional, Mus musculus; settings: route intraperitoneal; summary of the method: as §1
P388 [38] = experiment: Antitumor activity against intraperitoneally implanted P388 lymphocytic leukemia (P388) system at dose 6.25 mg/kg; assay type: functional, Mus musculus; settings: route intraperitoneal; summary of the method: as §1
B16 [39] = experiment: Antitumor activity against B16 melanoma tumor system at dose 1.56 mg/kg; assay type: functional, Mus musculus; summary of the method: as §3
B16 [40] = experiment: Antitumor activity against B16 melanoma tumor system at dose 3.13 mg/kg; assay type: functional, Mus musculus; summary of the method: as §3
B16 [41] = experiment: Antitumor activity against B16 melanoma tumor system at dose 6.25 mg/kg; assay type: functional, Mus musculus; summary of the method: as §3
P388 [42] = experiment: Antitumor activity against intraperitoneally implanted P388 lymphocytic leukemia (P388) system at dose 50 mg/kg; assay type: functional, Mus musculus; settings: route intraperitoneal; summary of the method: as §1

Compound `COc1ccc2c(c1O)-c1cccc3c1C(C2)N(CCCl)CC3` (centres undefined) has a T/C [1] of 108, a T/C [2] of 124 and a T/C [3] of 107. The T/C [4] was 119, the T/C (B16 [5]) was 106 and the T/C (B16 [6]) was 100. The T/C (B16 [7]) was 103, the T/C (B16 [8]) was 106 and the T/C (B16 [9]) was 102. For the same compound, the T/C (P388 [10]) was 151, the T/C (P388 [11]) was 114 and the T/C (P388 [12]) was 128. For the same compound, the T/C (P388 [13]) was 107, the T/C (P388 [14]) was 96 and the T/C [15] was 100. It also gave a T/C [16] of 96, a T/C [17] of 99 and a T/C [18] of 105. It also gave a T/C [19] of 104.

Work on `COc1ccc2c(c1OC(C)=O)-c1cc(O)cc3c1C(C2)N(C(=O)CN(CCCl)CCCl)CC3` (centres undefined) yielded a T/C (B16 [20]) of 134, a T/C (B16 [21]) of 135 and a T/C (B16 [22]) of 170. It also gave a T/C (B16 [23]) of 102, a T/C (B16 [24]) of 111 and a T/C (L1210 [25]) of 88. It also gave a T/C (L1210 [26]) of 136, a T/C (L1210 [27]) of 127 and a T/C (P388 [28]) of 174. The T/C (P388 [29]) was 168, the T/C (P388 [30]) was 130 and the T/C (P388 [31]) was 143. For the same compound, the T/C [32] was 94, the T/C [33] was 99 and the T/C [34] was 86.

In the case of `COc1ccc2c(c1O)-c1cc(O)cc3c1C(C2)N(C(=O)CN(CCCl)CCCl)CC3` (centres undefined), the T/C (P388 [35]) is reported as 158, the T/C (P388 [36]) is reported as 114 and the T/C (P388 [37]) is reported as 130. The T/C (P388 [38]) was 149.

`COc1ccc2c(c1OC(C)=O)-c1cc(OC(C)=O)cc3c1C(C2)N(C(=O)CN(CCCl)CCCl)CC3` (centres undefined) showed a T/C (B16 [39]) of 120, a T/C (B16 [20]) of 150 and a T/C (B16 [21]) of 150. It also gave a T/C (B16 [40]) of 120, a T/C (B16 [22]) of 170 and a T/C (B16 [41]) of 159. For the same compound, the T/C (P388 [35]) was 170, the T/C (P388 [36]) was 185 and the T/C (P388 [37]) was 138. For the same compound, the T/C (P388 [42]) was 95 and the T/C (P388 [38]) was 150.
